{"source": "the RNAGym collection of RNA variant scans (doi:10.1126/science.aae0568)", "parents": {"B1": {"name": "tRNA (parent)", "chain": "GUUCCGUUGGCGUAAUGGUAACGCGUCUCCCUCCUAAGGAGAAGACUGCGGGUUCGAGUCCCGUACGGAACG"}}, "note": "This sample holds only a part of the variants without activity."}
{"variants_of": "B1", "assay": "yeast fitness relative to wild type (ratio to wild type); higher = fitter; tRNA-Arg(CCU), competitive growth, 37 C, YPD", "procedure,_shortened": "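The tRNA-Arg(CCU) gene variants were made by chemical synthesis with a 3% per-site mutation rate at 69 sites and inserted at the native genomic locus of Saccharomyces cerevisiae. After pooling, the strains were competed in YPD at 37°C for 24 hours in six parallel replicates. Gene amplicons from the start population and each end population were read by 100-nucleotide paired-end sequencing, and Darwinian fitness relative to wild type was taken from genotype frequency changes. Genotypes needed ≥ 100 starting reads, and estimates < 0.5 were set to 0.5.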"}
{"variant": "GUUCCGUUGGCGUAAAGCUAACGCGACUCCCUCCUAAGGAGAAGACCGCGGGUUCGAGUCCCGUCCGGAACG", "yeast fitness": "≤ 0.5"}
{"variant": "GUUCCGUUGGCGUAAAGAUAACGCGUCUCCCUCCUAAGGAGAAGACUGCGGGUUCAAGUCCCGUACCGAACG", "yeast fitness": "≤ 0.5"}
{"variant": "GUUCCGUUGGCGUAAAGGUAACGCGUCUCCAUCCUAAGGCGAAGACUGCGGGUUCGAGUCCCGUACGGAACG", "yeast fitness": "≤ 0.5"}
{"variant": "GUUCCGUUGGCGUAAAGGUAACGCGUCUCCCUCCUAAGGAGAAGACUGCGGGAUCGGGUCCCGUACGGAACG", "yeast fitness": "≤ 0.5"}
{"variant": "GUUCCGUUGGCGUAAAGGUAACGCGUCUCCCUCCUAAGGAAAAGACUGCGGGUUCGAGUCCCGUACGGAACG", "yeast fitness": 1.1}
{"variant": "GUUCCGUUGGCGUAAAGGUAACGCGUCUCCCUCCUAAGGAGAAGAGUGCGGGUUCGGGUCACGUACGGAACG", "yeast fitness": "≤ 0.5"}
{"variant": "GUUCCGUUGGCGUAAAGGUAACGCGUCUCCCUCCUAAGGAGAAGACUGCGGGUUCGAGUCCCGUAUGGAACG", "yeast fitness": 0.897}
{"variant": "GUUCCGUUGGCGUAACGGUAACGGGUCUCGCUCCUUAGGAGAAGACUGCGGGUUCGAGUCCCGUAUGGAACG", "yeast fitness": "≤ 0.5"}
{"variant": "GUUCCGUUGGCGUAAAGGUAACGCGUCCCCCUCCUAAGGAGAAGACUGCGGGUUCGAGUCCCGUACGGACCG", "yeast fitness": 0.569}
{"variant": "GUUCCGUUGGCGUAAAGGUAACGCGUCUCCGUCCUAAGGAGAAGACUGCGGGUUCGAGUCCCGUUCGGAGCG", "yeast fitness": "≤ 0.5"}
{"variant": "GUUCCGUUGGCGUAAAGGUAACGAGUCUCGCUCUUAAGGAGAAGACUGCGGGUUCCAGUCCCGUACGGAACG", "yeast fitness": 0.634}
{"variant": "GUUCCGUUGGCGUAAAGAUAACGCGUCUCCUUCCUAAGGAGAAGACUGCGGGUUCGAGUCCCGUGCGGAACG", "yeast fitness": 0.548}
{"variant": "GUUCCGUUGGCGUAAAGGUAACGCGUCUCCCUCCUAAGGAGAAGACUGCGGGUUAGAGUCCCGUACGGCACG", "yeast fitness": "≤ 0.5"}
{"variant": "GUUCCGUUGGCGUAAAGGUAACGCGACUCGCUCCUAAGGAGAAGACUGCGGGUUCGAGCCCCGUACGGAACG", "yeast fitness": "≤ 0.5"}
{"variant": "GUUCCGUUGGCGUAAAGGUAACGCGUCUCCCACCUAAGGCGAAGACUGCGGGAUCGAGUCCCGUACGGAACG", "yeast fitness": 0.551}
{"variant": "GUUCCGUUGGCGUAAAAGUAAGGCGUCUCCCUCCUAAGGAGAAGACUGCGGGUUCGAGUCUCGUACGCAACG", "yeast fitness": 0.659}
{"variant": "GUUCCGUUGGCGUAACGGUAAAGCGUCUCUGUCCUAAGGAGAAGACUGCGGGUUCGAGUCCCGUACGGAACG", "yeast fitness": "≤ 0.5"}
{"variant": "GUUCCGUUGGCGUAAAGGUAACGCGUCUCCGUCCUAAGGAGAAGACUGCGGGUUCGAGUCCCGUCCGGAACG", "yeast fitness": 0.619}
{"variant": "GUUCCGUUGGCGUAAACGUAACGCGUCUCCCUCCUAAGGAGAUGCAUGCGGGUUCGAGUCUCGUACGGAACG", "yeast fitness": "≤ 0.5"}
{"variant": "GUUCCGUUGGCGUAAAGGUAACGCGUCUCCCUCCUAAGGAGAAGACUUCGGGUUCGAGUCCCGUACGGAACG", "yeast fitness": 0.754}
{"variant": "GUUCCGUUGGCGUAAAGGUAACGCGUCUCCCUCCUAAGGAGAAGACCGCGGGUUCGAGUCCCGUACGGAACG", "yeast fitness": 1.01}
{"variant": "GUUCCGUUGGCGUAAAGGUAACGAGUCUCCCUCCUAAGGAGAGGACUGCGGGUUCGAGUCCCGUACGAAACG", "yeast fitness": "≤ 0.5"}
{"variant": "GUUCCGUUGGCGUAAAGGAAACGCGUCUCCCUCCUAAGGAGAAGAUUGCGGGUUCGAGUCGCGUACGGAACG", "yeast fitness": 0.571}
{"variant": "GUUCCGUUGGCGUAAAGGUAACGGGUCUCCCUCCUAAGGAGAAGACUGCGGGUUCAAGUCCCGUACGGAACG", "yeast fitness": "≤ 0.5"}
{"variant": "GUUCCGUUGGCGUAAAGGGAACGCGUCUCCCUUCUAAGGCAACGACUGCGGGUUCGAGUCGCGUACGGAACG", "yeast fitness": "≤ 0.5"}
{"variant": "GUUCCGUUGGCGUAAAGGUAACGCGUCUCCAUCGUAAGGAGAAGACUGCGGGUUCGAGUUCCGUACGUAACG", "yeast fitness": "≤ 0.5"}
{"variant": "GUUCCGUUGGCGUAACGGUACUGCGUCUCCCUCCUAAGGAGAAGACUGCGGGUUCGAGUCCCGUACGGAACG", "yeast fitness": "≤ 0.5"}
{"variant": "GUUCCGUUGGCGUAAAGGUAACGAGUCUCCCUCCUAAGGAGAGGACUGCGGGUUCGAGUCCCGUACGGAACG", "yeast fitness": "≤ 0.5"}
{"variant": "GUUCCGUUGGCGUAAAGGUAACGGGUCUCCCUCCUAAGGAGAAGACUGCGGGUUCGAGUCCCGUACGGAACG", "yeast fitness": 0.528}
{"variant": "GUUCCGUUGGCGUAAAGGUAACGCGUCUCCCUCCUAAGGAGAAGACUGCGGGUUCGAGUCCUGUACGGAACG", "yeast fitness": 0.918}
{"variant": "GUUCCGUUGGCGUAAAGGUAAGGCGUCUCCCUCCUAAGGAGAAGACUACGGGUUCGAGUCCCGUACGGAACG", "yeast fitness": 0.994}
{"variant": "GUUCCGUUGGCGUAAAGGUAACGCGUCUCCAUCCUAAGGCGAAGACUGCGGCUUCGAGUCCCGUACGGAACG", "yeast fitness": "≤ 0.5"}
{"variant": "GUUCCGUUGGCGUAACGGUAACGCGUCUCCCUCCUAAGGAGAAGACUGCGGGUUCGAGUCCCGUACGGUACG", "yeast fitness": 0.998}
{"variant": "GUUCCGUUGGCGUAAAGGUAACGCGUCUCCCUCCUAAGGAGAAGACUGCGGGUUCGAGUCCCAUACGGAACG", "yeast fitness": 0.798}
{"variant": "GUUCCGUUGGCGUAACGGUAACGCGUCUCCCUCCUAGGGAGCAGACUGCGGGUUCGAGUCCCGUACGGUACG", "yeast fitness": "≤ 0.5"}
{"variant": "GUUCCGUUGGCGUAAAGGUAACGCGUCUCCCUCCUAAGAAGGAGACUGCGGGUUAGAGUCCAGUACGGAACG", "yeast fitness": "≤ 0.5"}
{"variant": "GUUCCGUUGGCGUAACGGUAAAGCGUCUCCCUCCUAAGGAGAAGACUGCGGGCUCGAGUCCCGUACGGAACG", "yeast fitness": 0.629}
{"variant": "GUUCCGUUGGCGUAAAGGUAAUGCGCCUCCCUCCUAAGGAGAAGACUGCGGGUGCGAGUCCCGUAAGGAACG", "yeast fitness": 0.58}
